Laboratory results from ChEMBL document CHEMBL1121602, “Analogues of 8-[[6-(diethylamino) hexyl]amino]-6-methoxy-4-methylquinoline as candidate antileishmanial agents” (1980).
Active and inactive are the calls of the source. No cut-off for these calls is given here.

Tests used:
[1] = tested on: Cricetinae gen. sp.; test: Antileishmanial activity against Leishmania donovani in hamsters at a concentration of 0.20 mg/kg; assay type: functional; settings: dose 0.2 mg/kg
Summary of the method: (§1)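 L. donovani infection in hamsters, following an earlier-cited protocol. Meglumine antimoniate was the reference drug. A G index, the activity of each test agent relative to the reference, was calculated from the dose-response data.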

[2] = tested on: Cricetinae gen. sp.; test: Antileishmanial activity against Leishmania donovani in hamsters at a concentration of 0.81 mg/kg; assay type: functional; summary of the method: as §1
[3] = tested on: Cricetinae gen. sp.; test: Antileishmanial activity against Leishmania donovani in hamsters at a concentration of 13 mg/kg; assay type: functional; summary of the method: as §1
[4] = G index = SD90 for meglumine antimoniate / SD90 for the compound; assay type: functional; summary of the method: as §1
[5] = tested on: Cricetinae gen. sp.; test: Antileishmanial activity against Leishmania donovani in hamsters at a concentration of 52 mg/kg; assay type: functional; summary of the method: as §1
[6] = tested on: Cricetinae gen. sp.; test: Antileishmanial activity against Leishmania donovani in hamsters at a concentration of 0.05 mg/kg; assay type: functional; summary of the method: as §1
[7] = tested on: Cricetinae gen. sp.; test: Antileishmanial activity against Leishmania donovani in hamsters at a concentration of 13 mg/kg (toxic); assay type: functional; summary of the method: as §1
[8] = tested on: Cricetinae gen. sp.; test: Antileishmanial activity against Leishmania donovani in hamsters at a concentration of 0.81 mg/kg; I = inactive; assay type: functional, organism-based; set-up: dose 0.81 mg/kg; summary of the method: as §1
[9] = tested on: Cricetinae gen. sp.; test: Antileishmanial activity against Leishmania donovani in hamsters at a concentration of 13 mg/kg; I = inactive; assay type: functional, organism-based; set-up: dose 13 mg/kg; summary of the method: as §1
[10] = tested on: Cricetinae gen. sp.; test: Antileishmanial activity against Leishmania donovani in hamsters at a concentration of 208 mg/kg.; assay type: functional; summary of the method: as §1

Compound: CCN(CC)CCCCCNc1cc(OC)cc2c(C)ccnc12
- Supression [1]: 91.5%
- Supression [2]: 100%
- Supression [3]: 100%
- G Index [4]: 178
- Supression [5]: 100%

Compound: COc1cc(NCCCCCCN(C(C)C)C(C)C)c2nccc(C)c2c1.Cl.Cl
- Supression [1]: 97.4%
- Supression [2]: 100%
- Supression [3]: 97.5%
- Supression [6]: 20.2%
- G Index [4]: 310

Compound: COc1cc(NCCCCCC(C)NC(C)C)c2nccc(C)c2c1.Cl (stereo unspecified)
- Supression [1]: 97.3%
- Supression [2]: 100%
- Supression [7]: 95.4%
- G Index [4]: 300

Compound: CCN(CC)CCCCCCNc1cc(OC)c(OC)c2c(C)ccnc12.Cl.Cl
- Supression [1]: 100%
- Supression [2]: 100%
- Supression [3]: 99.9%
- Supression [6]: 68%
- G Index [4]: 401

Compound: COc1cc(NCCCCCCNC2CCC2)c2nccc(C)c2c1.Cl
- Supression [2]: 99.2%
- Supression [3]: 100%
- G Index [4]: 188
- Supression [5]: 100%

Compound: CCN(C(C)C)C(C)CCCCCNc1cc(OC)cc2c(C)ccnc12.Cl.Cl (stereo unspecified)
- Supression [1]: 97.3%
- Supression [2]: 100%
- Supression [7]: 95.4%

Compound: CCN(CC)CCCCCCNc1cc(OC)cc2c(C)cc(O)nc12
- Supression [8]: inactive
- Supression [9]: inactive
- Supression [10]: 62.8%

Compound: CCN(CC)CCCCCCCNc1cc(OC)cc2c(C)ccnc12.Cl.Cl
- Supression [1]: 73.1%
- Supression [2]: 99.8%
- Supression [3]: 100%
- G Index [4]: 96.8

Compound: COc1cc(NCCCCCCNCCO)c2nccc(C)c2c1.Cl
- Supression [3]: 99.9%
- G Index [4]: 300

Compound: CCCN(CCC)CCCCCCNc1cc(OC)cc2c(C)ccnc12.Cl
- Supression [1]: 99.9%
- Supression [2]: 99.9%
- Supression [6]: 31%
- G Index [4]: 333

Compound: CCN(CCO)CCCCCCNc1cc(OC)cc2c(C)ccnc12.Cl
- Supression [3]: 79.2%
- G Index [4]: 3.4
- Supression [5]: 95.4%

Compound: CCN(CC)CCCCCCNc1cc(OC)cc2c(C)ccnc12 [SITAMAQUINE]
- Supression [1]: 99.6%
- Supression [2]: 100%
- Supression [6]: 83.7%
- G Index [4]: 474
